Source: PubChem
CHRM5 PAM – human M5 muscarinic receptor positive allosteric modulators, primary screen, CHO-K1 cells, Fluo-8 calcium fluorescence; Muscarinic acetylcholine receptor M5 (Homo sapiens), P08912; CHO-K1 hM5, ACh EC20 PAM; 0% = ACh EC20, 100% = ACh EC100; activation, % at 3 µM; 0.3% of 360,000 active; AID 624038, 2012;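 active = activation above the run cutoff, the mean activation of all test compounds plus 3 SD, cut at about 18% in these data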
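system = human M5 receptor in CHO-K1 cells | compound = one concentration, 3 µM final (nominal) | schedule = Post-acetylcholine fluorescence recording 140 s | signal = Fluo-8 calcium dye fluorescence, kinetic read | benchmarks = low control EC20 acetylcholine (0%), high control EC100 acetylcholine (100%) | repeats = singlicate, one well per test compound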
M4 ag – human M4 muscarinic receptor agonists, primary screen, CHO-K1 cells, Fluo-8 calcium fluorescence; activation, % at 3 µM; 0.14% of 360,000 active; Muscarinic acetylcholine receptor M4 (Homo sapiens), P08173; CHO-K1 hM4/Gqi5; vehicle 0%, full acetylcholine response 100%;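 active = activation above the run mean over all test wells plus 3 SD, cut at about 32% in these data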;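 note: peak over basal fluorescence ratio per well then scaled between controls; 0% = DMSO wells and 100% = acetylcholine at EC100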
Target sequence (P08173 whole entry, looked up): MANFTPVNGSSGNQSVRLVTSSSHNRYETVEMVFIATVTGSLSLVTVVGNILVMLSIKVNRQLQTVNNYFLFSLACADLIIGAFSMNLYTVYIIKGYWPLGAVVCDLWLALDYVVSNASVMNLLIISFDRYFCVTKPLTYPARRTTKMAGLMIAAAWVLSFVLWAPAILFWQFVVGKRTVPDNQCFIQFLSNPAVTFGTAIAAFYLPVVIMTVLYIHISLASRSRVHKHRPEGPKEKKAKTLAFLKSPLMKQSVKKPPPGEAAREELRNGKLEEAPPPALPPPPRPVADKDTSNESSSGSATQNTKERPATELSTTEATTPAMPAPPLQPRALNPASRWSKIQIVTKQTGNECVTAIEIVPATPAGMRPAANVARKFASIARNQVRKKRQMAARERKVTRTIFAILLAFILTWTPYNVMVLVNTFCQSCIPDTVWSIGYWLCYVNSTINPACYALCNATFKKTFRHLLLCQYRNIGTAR
CHRM5 antagonist – human M5 muscarinic receptor antagonists, primary screen, CHO cells, Fluo-8 calcium fluorescence. Muscarinic acetylcholine receptor M5 (Homo sapiens), P08912. CHO-hM5 cells, ACh EC80. inhibition, % at 3 µM. 0.59% of 360,000 active;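 active = inhibition above a per-plate cutoff, the mean of that plate's test compounds plus 3 SD, cut at about 27% in these data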;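 note: 0% = acetylcholine EC80 with DMSO and 100% = DMSO without agonist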
M4 PAM – human M4 muscarinic receptor positive allosteric modulators, primary screen, CHO-K1 cells, Fluo-8 calcium fluorescence; Muscarinic acetylcholine receptor M4 (Homo sapiens), P08173; 0.4% of 360,000 active; activation, % at 3 µM; CHO-K1 hM4/Gqi5, ACh EC20; 0% = ACh EC20, 100% = maximal ACh;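 active = activation above its plate's cutoff, the mean activation of sample wells plus 3 SD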
M5 ag – human M5 muscarinic receptor agonists, primary screen, CHO-K1 cells, Fluo-8 calcium fluorescence | Muscarinic acetylcholine receptor M5 (Homo sapiens), P08912 | CHO-K1 hM5 cells; 0% DMSO wells, 100% maximal acetylcholine response | activation, % at 3 µM | 0.19% of 360,000 active | AID 624037, 2012;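 active = activation above the run's mean over test compounds plus 3 SD, cut at about 23% in these data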;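 note: signal is peak over basal fluorescence ratio across the kinetic read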
M4 antag – human M4 muscarinic receptor antagonists, primary screen, CHO cells, Fluo-8 calcium fluorescence; Muscarinic acetylcholine receptor M4 (Homo sapiens), P08173; 0.73% of 360,000 active; CHO-hM4 cells, ACh EC80; inhibition, % at 3 µM;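 active = inhibition above its plate's cutoff, the mean inhibition of sample wells plus 3 SD, cut at about 27% in these data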;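 note: 0% = acetylcholine EC80 with DMSO and 100% = DMSO without agonist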
* marks the source's active call; other numbers are inactive results; ! = not active in a repeat. Rows were chosen to be rich in hits. Some 1.8% of all compounds tested hit in one or more screens of this group.

SMILES	CHRM5 PAM	M4 ag	CHRM5 antagonist	M4 PAM	M5 ag	M4 antag
Cc1ccc(NC(=O)/C=N/OCC(=O)NCc2ccccc2Cl)cc1	5.0	1.0	-1.8	6.2	-5.0	5.6
COc1ccc(Cl)cc1C(=O)NCC(c1ccco1)N1CCCC1 (configuration not stated)	-1.7	0.9	1.4	-8.4	-7.1	4.0
CC(=O)N1c2ccc(S(=O)(=O)N3CCC(C(=O)Nc4ncccc4C)CC3)cc2CC1C (configuration not stated)	-2.2	0.7	3.3	2.9	-3.1	-8.0
CCOC(=O)Cn1c2c(c(=N)c3c1CCC3)CCC2	4.0	0.3	-6.4	0.4	-3.9	9.2
O=C(/C=C/C=C/c1ccccc1)c1ccco1	1.0	2.1	-4.9	1.4	-2.4	-16.6
O=C1CSC(=Nc2cccc(C(=O)O)c2)N1	-3.6	1.1	7.1	14.7*	5.6	-4.1
COc1ccc(N2CCN(C(=O)c3cccn4c(=O)c5ccccc5nc34)CC2)cc1	-3.5	1.4	3.5	3.8	2.8	-3.3
CCN(CC)CC#CC(OC)(c1ccccc1)c1ccccc1	-15.6	-1.6	95.5*	-27.2	-11.8	57.0*
O=C(NCc1ccncc1)c1cccc(Cn2cc(Br)cn2)c1	-13.4	1.5	-1.9	-21.5	-11.4	81.5*
COC(=O)/C=C1\N/C(=N\c2nc(C)cc(C)n2)N(c2ccc(C)c(C)c2)C1=O	1.7	1.3	-2.0	4.3	1.4	-10.1
Cc1cc(=O)[nH]c(SCC(=O)/C=C2\N(C)c3ccccc3C2(C)C)n1	-17.6	13.3	30.9*	-21.6	7.5	33.4*
Cc1ccc(C)c(N2CCN(C(=O)c3ccc(N4CCOCC4)c([N+](=O)[O-])c3)CC2)c1	-6.1	10.7	7.3	-4.1	-1.8	6.5
CCN(CC)c1ccc(C=NNc2ccc([N+](=O)[O-])cn2)cc1	-15.4	1.5	36.9*	-2.8	35.3*	1.0
Nc1c(-c2ccccc2)cnn1-c1cccc([N+](=O)[O-])c1	-17.4	2.2	7.2	-4.2	-8.1	-4.5
Cc1ccc(SC(=O)c2c([N+](=O)[O-])c(C)nn2C)cc1	-30.0	-0.6	16.5	-15.1	-18.9	56.9*
CC(=O)N1CCc2cc(S(=O)(=O)NC(CC(C)C)C(=O)N3CCc4ccccc4C3)ccc21 (configuration not stated)	-2.7	1.5	1.4	32.4*	-5.1	29.1*
Cc1nn(CC(=O)NCCCc2ccccc2)c(=O)c2cc3occc3n12	7.4	0.2	-8.6	15.3	-3.4	-23.0
CN1CCN(c2ccc([N+](=O)[O-])cc2C(=O)c2ccc(Br)cc2)CC1	-18.1	3.6	37.5*	-2.9	-7.2	-9.2
CCCCNc1c(-c2ccc(OC)c(Sc3ccc(OC)cc3)c2)nc2cnccn12	-13.8	13.3	18.6	-2.7	-2.0	16.4
OC1(c2cccc(C(F)(F)F)c2)CCN(c2ncnc3c2[nH]c2ccc(F)cc23)CC1	-21.7	14.5	31.0*	-18.6	0.7	20.2
CCN1CCN(C(=O)c2cccc(OC3CCN(S(C)(=O)=O)CC3)c2)[C@@H](C)C1=O	2.4	1.4	7.6	3.4	-3.7	-16.5
Cc1cc(/C=C2\NC(=S)N(C)C2=O)ccc1N1CCCC1	-22.8	81.8*	58.9*	-24.8	138.5*	44.9*
